According to ChEMBL document CHEMBL4334422, “Toxicities and beneficial protection of H2S donors based on nonsteroidal anti-inflammatory drugs” (Medchemcomm, 2019):
Activity calls are given as the source filed them. The rule behind the calls is not given here.

Columns and labels:
[1] = system: Rattus norvegicus; test: Antihypertensive activity in spontaneously hypertensive Wistar kyoto rat assessed as reduction in systolic arterial pressure at 10 mg/kg, ip administered for 6 hrs and measured every 30 mins post treatment by tail-cuff method; assay type: functional
In short: (§1)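 Male SHRs (8 weeks, 300 ± 25 g; 6 per group), given compound intraperitoneally once daily at 8 am in 0.5% (w/v) sodium carboxymethyl cellulose/DMSO 3/1 (v/v), 2 mL·kg⁻¹. Vehicle-treated SHR and WKY controls. SBP, DBP and heart rate were measured by tail-cuff on awake, restrained rats before dosing, then every 30 min for 6 h. Values are mean ± SD of four independent experiments.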

[2] = system: Rattus norvegicus; test: Antihypertensive activity in spontaneously hypertensive Wistar kyoto rat assessed as reduction in diastolic arterial pressure at 10 mg/kg, ip administered for 6 hrs and measured every 30 mins post treatment by tail-cuff method; assay type: functional; in short: as §1
[3] = system: H9c2; test: Cytotoxicity against rat H9c2 cells assessed as reduction in cell viability at 10 to 80 uM incubated for 24 hrs; assay type: cell-based; conditions: h9c2, 24 h
In short: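 Rat cardiac H9c2 cells were grown in DMEM with 10% FBS and penicillin/streptomycin at 37 °C and 5% CO₂. They were seeded at 5×10⁴ cells/mL and allowed to adhere for 8 h. Cells were exposed to 10, 40 or 80 µM compound for 24 h, and survival was compared with untreated cells.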

[4] = system: H9c2; test: Cytoprotective activity against H2O2-induced toxicity in rat H9c2 cells assessed as increase in cell repair at 10 to 80 uM pretreated with compound followed by H2O2 addition and measured after 1 to 8 hrs by giemsa staining based microscopic method; assay type: functional
In short: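 H9c2 cells were injured with H₂O₂ (400 µM) for 1, 4 or 8 h to give light, medium and heavy damage, in the presence of compound at 10–80 µM. Acetaminophen or ibuprofen served as controls. Viability was measured as mean ± SD of three experiments. SOD and MDA contents were measured as mean ± SD of four experiments. Morphology was assessed by Giemsa staining under light microscopy.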

[5] = Toxicity in Wistar kyoto rat assessed as inflammatory cell infiltration in gastrointestinal tissue at 6.1 mg/kg, ip administered for 14 days by H and E staining based optical microscopic method; assay type: organism-based; conditions: in vivo, 336 h
In short: (§2)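 WKY rats, 3 per group, were dosed for 14 days, with the compound at 10 mg/kg per dose and the ibuprofen comparator at 6.1 mg/kg. Rats were anaesthetised with ether and killed by cervical dislocation. Stomach and intestine were sectioned at 5-10 µm, stained with haematoxylin and eosin, and examined by optical microscopy.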

[6] = system: Rattus norvegicus; test: Cardioprotective activity in SHR rat assessed as myocardial fibrous submucosal swelling at 10 mg/kg, ip administered for 14 days by TEM analysis; assay type: functional, organism-based
In short: (§3)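 SHRs were given 10 mg·kg⁻¹ intraperitoneally per day for 14 consecutive days, with an ibuprofen comparator and a normal control. Myocardial tissue was then removed. Sections were HE-stained for light microscopy and also examined by transmission electron microscopy at 6000, 10000 and 20000-fold.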

[7] = Toxicity in Wistar kyoto rat assessed as hyperemia in gastrointestinal tissue at 6.1 mg/kg, ip administered for 14 days by H and E staining based optical microscopic method; assay type: organism-based; conditions: in vivo, 336 h
In short: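 WKY rats (3 per group) were dosed for 14 days with ibuprofen at 6.1 mg·kg⁻¹ per day or test compound at 10 mg·kg⁻¹. Rats were killed by cervical dislocation after ether anaesthesia. Stomach and intestine were cut into 5–10 µm sections, HE-stained and examined by optical microscopy.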

[8] = system: Rattus norvegicus; test: Cardioprotective activity in SHR rat assessed as ventricular pumping dysfunction at 10 mg/kg, ip administered for 14 days by TEM analysis; assay type: functional, organism-based; in short: as §3
[9] = system: Rattus norvegicus; test: Cardioprotective activity in SHR rat assessed as swollen myocardial mitochondria at 10 mg/kg, ip administered for 14 days by TEM analysis; assay type: functional, organism-based; in short: as §3
[10] = system: Rattus norvegicus; test: Cardioprotective activity in SHR rat assessed as myocardial disk dissociation at 10 mg/kg, ip administered for 14 days by TEM analysis; assay type: functional, organism-based; in short: as §3
[11] = Cardiotoxicity in SHR rat assessed as increase in muscle bundle gaps at 10 mg/kg, ip administered for 14 days by H and E staining based microscopic assay; assay type: toxicity, organism-based; conditions: in vivo, 336 h; in short: as §3
[12] = Toxicity in Wistar kyoto rat assessed as intestinal mucosal edema at 6.1 mg/kg, ip administered for 14 days by H and E staining based optical microscopic method; assay type: organism-based; conditions: in vivo, 336 h; in short: as §2
[13] = Toxicity in Wistar kyoto rat assessed as swollen gastric mucosal cells at 6.1 mg/kg, ip administered for 14 days by H and E staining based optical microscopic method; assay type: organism-based; conditions: in vivo, 336 h; in short: as §2
[14] = Cardiotoxicity in SHR rat assessed as neatly arranged myocardial fibers at 10 mg/kg, ip administered for 14 days by H and E staining based microscopic assay; assay type: toxicity, organism-based; conditions: in vivo, 336 h; in short: as §3
[15] = Toxicity in Wistar kyoto rat assessed as hyperemia in intestinal mucosa at 6.1 mg/kg, ip administered for 14 days by H and E staining based optical microscopic method; assay type: organism-based; conditions: in vivo, 336 h; in short: as §2
[16] = system: Rattus norvegicus; test: Cardioprotective activity in SHR rat assessed as myocardial fiber melting at 10 mg/kg, ip administered for 14 days by TEM analysis; assay type: functional, organism-based; in short: as §3
[17] = Cardiotoxicity in SHR rat assessed as coarser myocardial fiber formation at 10 mg/kg, ip administered for 14 days by H and E staining based microscopic assay; assay type: toxicity, organism-based; conditions: in vivo, 336 h; in short: as §3
[18] = Cardiotoxicity in SHR rat assessed as appearance of myocardial interstitial collagen fibers at 10 mg/kg, ip administered for 14 days by H and E staining based microscopic assay; assay type: toxicity, organism-based; conditions: in vivo, 336 h; in short: as §3
[19] = system: Rattus norvegicus; test: Cardioprotective activity in SHR rat assessed as swollen myocardial interstitial vascular at 10 mg/kg, ip administered for 14 days by TEM analysis; assay type: functional, organism-based; in short: as §3
[20] = Cardiotoxicity in SHR rat assessed as reduction in muscle bundle gaps at 10 mg/kg, ip administered for 14 days by H and E staining based microscopic assay; assay type: toxicity, organism-based; conditions: in vivo, 336 h; in short: as §3
[21] = system: Rattus norvegicus; test: Cardioprotective activity in SHR rat assessed as loosen myocardial fibers at 10 mg/kg, ip administered for 14 days by TEM analysis; assay type: functional, organism-based; in short: as §3
[22] = system: Rattus norvegicus; test: Cardioprotective activity in SHR rat assessed as myocardial contraction band formation at 10 mg/kg, ip administered for 14 days by TEM analysis; assay type: functional, organism-based; in short: as §3
[23] = Toxicity in Wistar kyoto rat assessed as inflammatory cell infiltration in gastric mucosa at 6.1 mg/kg, ip administered for 14 days by H and E staining based optical microscopic method; assay type: organism-based; conditions: in vivo, 336 h; in short: as §2
[24] = Cardiotoxicity in SHR rat assessed as collagen fibers stained in interstitium at 10 mg/kg, ip administered for 14 days by H and E staining based microscopic assay; assay type: toxicity, organism-based; conditions: in vivo, 336 h; in short: as §3

C[C@H](CS)C(=O)N1CCC[C@H]1C(=O)O
Activity [1]: inactive
Activity [2]: inactive

CC(=O)Nc1ccc(O)cc1 [ACETAMINOPHEN]
Activity [3]: Non-Toxic
Activity [4]: Active

CC(C)Cc1ccc(C(C)C(=O)O)cc1 (configuration not stated) [IBUPROFEN]
Activity [5]: Toxic
Activity [6]: Active
Activity [7]: Toxic
Activity [8]: Active
Activity [9]: Active
Activity [10]: Active
Activity [11]: Active
Activity [12]: Toxic
Activity [13]: Toxic
Activity [14]: Non-Toxic
Activity [15]: Toxic
Activity [3]: Non-Toxic
Activity [16]: Active
Activity [17]: Active
Activity [18]: Active
Activity [19]: Active
Activity [20]: Active
Activity [21]: Active
Activity [22]: Active
Activity [23]: Toxic
Activity [24]: Active

COC(=O)C1=C(C)NC(C)=C(C(=O)OC)C1c1ccccc1[N+](=O)[O-]
Activity [1]: inactive
Activity [2]: inactive
